# Results: ChEMBL document CHEMBL1124804, “Substituted vitamin K epoxide analogues. New competitive inhibitors and substrates of vitamin K1 epoxide reductase” (J Med Chem, 1990)
# pKi: −log10 of the molar value.
# Biological target: T1, Vitamin K epoxide reductase complex subunit 1 (Bos taurus, UniProt Q6B4J2)
# T1 sequence (Q6B4J2 whole entry): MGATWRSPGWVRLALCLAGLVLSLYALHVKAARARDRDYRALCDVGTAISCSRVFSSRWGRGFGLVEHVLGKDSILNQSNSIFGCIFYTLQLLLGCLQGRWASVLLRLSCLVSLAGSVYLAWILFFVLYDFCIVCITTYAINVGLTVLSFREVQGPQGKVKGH
# Experiment: Apparent kinetic constant for Vitamin K epoxide reductase
# Method in brief: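 Beef liver microsomes (0.8 mg) as vitamin K1 epoxide reductase source, 0.02% Emulgen 911. Vitamin K1 epoxide varied (10, 12.5, 16.5, 25, 40 μM) with 5 mM DTT, analogue at 0, 20, 40, 60 μM. Double-reciprocal plots built; Ki taken from replots of Km,app against analogue concentration. Also run at 40 μM epoxide with DTT varied 0.33–2.0 mM.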
row,pKi,SMILES
1,4.37,C/C(=C\C(O)C12OC1(C)C(=O)c1ccccc1C2=O)CCCC(C)CCCC(C)CCCC(C)C (stereo not drawn)
2,4.00,CC(C)CCCC(C)CCCC(C)CCCC(C)CC(F)C12OC1(C)C(=O)c1ccccc1C2=O (stereo not drawn)
3,4.20,CC(C)CCCC(C)CCCC(C)CCCC(C)CC(O)C12OC1(C)C(=O)c1ccccc1C2=O (stereo not drawn)
4,4.77,C/C(=C\CC12OC1(CF)C(=O)c1ccccc1C2=O)CCCC(C)CCCC(C)CCCC(C)C (stereo not drawn)
5,4.20,C/C(=C\CC12OC1(C(F)F)C(=O)c1ccccc1C2=O)CCCC(C)CCCC(C)CCCC(C)C (stereo not drawn)

# Second part, the compound before the results:
row,SMILES,pKi
1,C/C(=C\CC12OC1(CO)C(=O)c1ccccc1C2=O)CCCC(C)CCCC(C)CCCC(C)C (stereo not drawn),5.10
2,C/C(=C\CC12OC1(C=O)C(=O)c1ccccc1C2=O)CCCC(C)CCCC(C)CCCC(C)C (stereo not drawn),4.59
3,C/C(=C\CC12OC1(CCl)C(=O)c1ccccc1C2=O)CCCC(C)CCCC(C)CCCC(C)C (stereo not drawn),4.13
